Assay results from ChEMBL document CHEMBL3351398, “Discovery of a Potent and Selective DGAT1 Inhibitor with a Piperidinyl-oxy-cyclohexanecarboxylic Acid Moiety” (ACS Med Chem Lett, 2014).

Key:
[1] = target: T1, Sterol O-acyltransferase 1 (Homo sapiens, UniProt P35610); test: Inhibition of human ACAT1
T1 sequence (P35610 whole entry): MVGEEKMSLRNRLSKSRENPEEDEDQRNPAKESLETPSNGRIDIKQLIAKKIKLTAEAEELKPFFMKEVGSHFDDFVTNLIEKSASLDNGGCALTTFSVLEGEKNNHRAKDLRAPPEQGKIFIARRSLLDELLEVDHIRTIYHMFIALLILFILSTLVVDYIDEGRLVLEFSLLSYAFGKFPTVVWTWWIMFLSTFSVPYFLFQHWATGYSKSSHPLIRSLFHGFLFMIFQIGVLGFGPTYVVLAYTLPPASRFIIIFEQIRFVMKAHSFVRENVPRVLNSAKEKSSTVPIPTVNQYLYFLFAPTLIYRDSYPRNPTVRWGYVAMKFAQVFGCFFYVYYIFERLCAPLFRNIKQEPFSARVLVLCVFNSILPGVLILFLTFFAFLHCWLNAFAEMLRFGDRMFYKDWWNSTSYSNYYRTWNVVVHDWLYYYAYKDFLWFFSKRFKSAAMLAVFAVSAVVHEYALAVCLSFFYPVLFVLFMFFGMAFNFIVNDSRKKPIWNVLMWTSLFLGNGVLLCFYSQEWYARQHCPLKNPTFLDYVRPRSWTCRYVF

Zone of skin [2] = test: Drug level in skin of C57BL/6 mouse assessed as cis-4-((1-(5-(5-(trifluoromethyl)-1H-benzo[d]imidazol-2-yl)pyridin-2-yl)piperidin-4-yl)oxy)cyclohexanecarboxylic acid level at 10 mg/kg, po after 3 hrs; assay type: ADME, organism-based; design: dose 10 mg/kg, route oral; settings: in vivo, read-out: Drug uptake
Summary of the method: (§1)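 Tissue distribution in C57BL/6 mice. A single oral dose of 10 mg/kg was given as a solution in EtOH/PEG400/water (10:50:40). Parent and its cis isomer were both measured, in μM, in plasma, liver, small intestine, adipose fat and skin at 3 h and 24 h.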

[3] = Drug level in plasma of C57BL/6 mouse at 10 mg/kg, po after 3 hrs; assay type: ADME, organism-based; design: dose 10 mg/kg, route oral; summary of the method: as §1
Plasma = test: Drug level in plasma of C57BL/6 mouse assessed as cis-4-((1-(5-(5-(trifluoromethyl)-1H-benzo[d]imidazol-2-yl)pyridin-2-yl)piperidin-4-yl)oxy)cyclohexanecarboxylic acid level at 10 mg/kg, po after 24 hrs; assay type: ADME, organism-based; design: dose 10 mg/kg, route oral; settings: in vivo; summary of the method: as §1
Salmonella typhimurium = test: Induction of mutagenicity in Salmonella typhimurium TA100 assessed as increase in number of revertants in presence of metabolic activation; assay type: toxicity, organism-based; settings: salmonella enterica subsp. enterica serovar typhimurium
Summary of the method: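 Microbial reverse-mutation (Ames) test in strains TA1535, TA98 and TA100, with and without metabolic activation. The concentration range was 30 to 5000 μg/plate. A positive call required a 2-fold or greater increase in revertants relative to the solvent control.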

[4] = Drug level in skin of C57BL/6 mouse at 10 mg/kg, po after 3 hrs; assay type: ADME, organism-based, Zone of skin; design: dose 10 mg/kg, route oral; settings: read-out: Drug uptake; summary of the method: as §1
[5] = Drug level in adipose fat of C57BL/6 mouse at 10 mg/kg, po after 3 hrs; assay type: ADME, organism-based, Adipose tissue; design: dose 10 mg/kg, route oral; settings: read-out: Drug uptake; summary of the method: as §1
Rattus norvegicus [6] = test: Inhibition of plasma triglyceride accumulation in Sprague-Dawley rat at 3 mg/kg, po dosed 2 hrs before lipid challenge and measured at 18 hrs by lipid tolerance test; assay type: functional
Summary of the method: (§2)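 Rat lipid tolerance test at oral doses of 1 and 3 mpk. Reduction of lipid excursion was normalized to a reference DGAT1 inhibitor given at 10 mpk, set as 100%. Plasma drug levels were the parent and its cis isomer combined, measured 4 h after oral dosing.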

Rattus norvegicus [7] = test: Inhibition of plasma triglyceride accumulation in Sprague-Dawley rat at 1 mg/kg, po dosed 2 hrs before lipid challenge and measured at 18 hrs by lipid tolerance test; assay type: functional; summary of the method: as §2
[8] = Volume of distribution at steady state in Sprague-Dawley rat at 1 mg/kg, iv or 2 mg/kg, po; assay type: ADME, organism-based; settings: in vivo, read-out: Vdss
Summary of the method: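 Sprague–Dawley rats were dosed as a solution in EtOH/PEG400/water (10:50:40), 1 mg/kg iv and 2 mg/kg po. Pharmacokinetic parameters were derived from these dosings.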

Canis familiaris = test: AUC in Beagle dog assessed as cis-4-((1-(5-(5-(trifluoromethyl)-1H-benzo[d]imidazol-2-yl)pyridin-2-yl)piperidin-4-yl)oxy)cyclohexanecarboxylic acid at 4 mg/kg, po; assay type: ADME, organism-based, Canis lupus familiaris, Plasma; design: dose 4 mg/kg, route oral; settings: in vivo
Summary of the method: (§3)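 Single-dose pharmacokinetics. Beagle dogs were dosed at 1 mg/kg iv as a solution in 30% captisol (pH 8) and at 4 mg/kg po in 0.5 methylcellulose.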

Zone of skin [9] = test: Drug level in skin of C57BL/6 mouse assessed as cis-4-((1-(5-(5-(trifluoromethyl)-1H-benzo[d]imidazol-2-yl)pyridin-2-yl)piperidin-4-yl)oxy)cyclohexanecarboxylic acid level at 10 mg/kg, po after 24 hrs; assay type: ADME, organism-based; design: dose 10 mg/kg, route oral; settings: in vivo, read-out: Drug uptake; summary of the method: as §1
[10] = Clearance in Beagle dog at 1 mg/kg, iv or 4 mg/kg, po; assay type: ADME, organism-based, Canis lupus familiaris; settings: in vivo; summary of the method: as §3
Liver = test: Drug level in liver of C57BL/6 mouse assessed as cis-4-((1-(5-(5-(trifluoromethyl)-1H-benzo[d]imidazol-2-yl)pyridin-2-yl)piperidin-4-yl)oxy)cyclohexanecarboxylic acid level at 10 mg/kg, po after 3 hrs; assay type: ADME, organism-based; design: dose 10 mg/kg, route oral; settings: in vivo, read-out: Drug uptake; summary of the method: as §1
[11] = target: T2, Diacylglycerol O-acyltransferase 1 (Mus musculus, UniProt Q9Z2A7); test: Inhibition of mouse DGAT1
T2 sequence (Q9Z2A7 whole entry): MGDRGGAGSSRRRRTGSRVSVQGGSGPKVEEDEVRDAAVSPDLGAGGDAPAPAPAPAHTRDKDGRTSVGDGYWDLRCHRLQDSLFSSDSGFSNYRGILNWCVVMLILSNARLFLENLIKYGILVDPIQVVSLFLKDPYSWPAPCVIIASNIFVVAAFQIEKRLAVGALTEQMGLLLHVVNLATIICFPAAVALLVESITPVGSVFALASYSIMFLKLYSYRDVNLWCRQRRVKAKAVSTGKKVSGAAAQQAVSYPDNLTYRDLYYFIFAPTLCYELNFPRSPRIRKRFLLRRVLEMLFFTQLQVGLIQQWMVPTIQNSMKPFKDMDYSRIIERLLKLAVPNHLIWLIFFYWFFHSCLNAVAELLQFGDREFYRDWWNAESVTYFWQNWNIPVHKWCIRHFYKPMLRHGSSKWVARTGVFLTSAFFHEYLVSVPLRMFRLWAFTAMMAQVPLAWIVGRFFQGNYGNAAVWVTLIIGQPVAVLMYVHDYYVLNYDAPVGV

[12] = Drug level in adipose fat of C57BL/6 mouse at 10 mg/kg, po after 24 hrs; assay type: ADME, organism-based, Adipose tissue; design: dose 10 mg/kg, route oral; settings: read-out: Drug uptake; summary of the method: as §1
Rattus norvegicus [13] = test: AUC in Sprague-Dawley rat assessed as cis-4-((1-(5-(5-(trifluoromethyl)-1H-benzo[d]imidazol-2-yl)pyridin-2-yl)piperidin-4-yl)oxy)cyclohexanecarboxylic acid rat at 2 mg/kg, po; assay type: ADME, organism-based, Plasma; design: dose 2 mg/kg, route oral; settings: in vivo
[14] = Plasma concentration in Sprague-Dawley rat at 3 mg/kg, po dosed 2 hrs before lipid challenge and measured at 4 hrs by lipid tolerance test; assay type: ADME, organism-based; design: dose 3 mg/kg, route oral; summary of the method: as §2
[15] = Plasma concentration in Sprague-Dawley rat at 1 mg/kg, po dosed 2 hrs before lipid challenge and measured at 4 hrs by lipid tolerance test; assay type: ADME, organism-based; design: dose 1 mg/kg, route oral; summary of the method: as §2
[16] = Drug level in plasma of C57BL/6 mouse at 10 mg/kg, po after 24 hrs; assay type: ADME, organism-based; design: dose 10 mg/kg, route oral; summary of the method: as §1
[17] = Oral bioavailability in Beagle dog at 4 mg/kg; assay type: ADME, organism-based, Canis lupus familiaris; settings: in vivo; summary of the method: as §3
[18] = Half life in Beagle dog at 1 mg/kg, iv or 4 mg/kg, po; assay type: ADME, organism-based, Canis lupus familiaris; settings: in vivo; summary of the method: as §3

IC50 [1]: > 10000 nM
concentration (Zone of skin [2]): 46 nM
concentration at 3 h [3]: 324 nM
concentration (Plasma): < 10 nM
concentration at 3 h [4]: 404 nM
concentration at 3 h [5]: 237 nM
Vd [8]: 0.19 L/kg
AUC (Canis familiaris): 0.11 µM·h
concentration (Zone of skin [9]): 18 nM
clearance [10]: 88.9 mL/min/kg
concentration (Liver): 6910 nM
IC50 [11]: 23 nM
concentration at 24 h [12]: < 10 nM
AUC (Rattus norvegicus [13]): 0.97 µM·h
concentration at 24 h [16]: < 10 nM
bioavailability [17]: 126%
half-life [18]: 1.16 h
SMILES: O=C(O)[C@H]1CC[C@H](OC2CCN(c3ccc(-c4nc5cc(C(F)(F)F)ccc5[nH]4)cn3)CC2)CC1
Activity (Salmonella typhimurium): Non-toxic
inhibition in vivo at 3 mg/kg (Rattus norvegicus [6]): 80%
inhibition in vivo at 1 mg/kg (Rattus norvegicus [7]): 80%
concentration at 4 h [14]: 58 nM
concentration at 4 h [15]: 20 nM
